27 compounds from ChEMBL document CHEMBL2086356, “Identification of a novel family of BRAF(V600E) inhibitors” (J Med Chem, 2012) can be followed below.

Structures are written as SMILES. Calls of active or inactive are those of the source. The rule behind the calls is not given here. A value given as a limit tells only on which side of the number the result lay.

The species entered for assay [1] is Homo sapiens. Nature of the assay: Selectivity ratio of IC50 for human 6x-His tagged wild type BRAF to IC50 for human 6x-His tagged BRAF V600E mutant.
Assay [2] deals with Serine/threonine-protein kinase B-raf (Homo sapiens, UniProt P15056, V600E). The experiment in a line: Inhibition of human 6x-His tagged BRAF V600E mutant expressed in Sf9 cells by ELISA based kinase assay. The method in brief: (§1)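 Enzyme at about 28–30 nM was preincubated with compound for 1 h at RT, then added to glutathione-plate-bound GST-MEK-His (50 μg/mL). Reaction in HEPES pH 7.0 with MgCl2 and 100 μM ATP ran 30 min at 37 °C. Read-out was anti-phospho-MEK1/2 then HRP chemiluminescence. Run in duplicate or triplicate; IC50 from a four-parameter logistic fit.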
Chain of Serine/threonine-protein kinase B-raf (Homo sapiens, UniProt P15056, V600E) (P15056 2-766 V600E limits assumed): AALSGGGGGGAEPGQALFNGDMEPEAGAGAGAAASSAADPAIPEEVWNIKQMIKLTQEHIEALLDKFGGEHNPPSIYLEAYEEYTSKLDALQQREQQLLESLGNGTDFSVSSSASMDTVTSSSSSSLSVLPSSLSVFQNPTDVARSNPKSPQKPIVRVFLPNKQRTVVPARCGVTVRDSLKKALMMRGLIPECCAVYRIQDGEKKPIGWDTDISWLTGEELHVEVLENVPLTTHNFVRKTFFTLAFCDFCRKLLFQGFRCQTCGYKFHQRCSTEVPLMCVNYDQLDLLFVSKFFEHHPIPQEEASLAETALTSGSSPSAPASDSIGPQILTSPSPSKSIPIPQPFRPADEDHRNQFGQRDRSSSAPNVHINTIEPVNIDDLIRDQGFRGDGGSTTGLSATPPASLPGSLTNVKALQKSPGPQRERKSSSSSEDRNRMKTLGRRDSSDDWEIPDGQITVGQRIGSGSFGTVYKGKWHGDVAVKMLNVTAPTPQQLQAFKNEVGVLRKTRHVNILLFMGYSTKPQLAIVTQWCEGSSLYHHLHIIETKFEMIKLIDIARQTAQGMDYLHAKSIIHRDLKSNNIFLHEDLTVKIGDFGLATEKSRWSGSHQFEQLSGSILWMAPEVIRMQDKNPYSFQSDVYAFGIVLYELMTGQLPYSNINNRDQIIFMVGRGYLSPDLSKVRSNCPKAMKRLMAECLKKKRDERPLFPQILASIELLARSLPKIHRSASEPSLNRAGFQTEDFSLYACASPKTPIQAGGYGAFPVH

For assay [3], the target named is T1, Serine/threonine-protein kinase B-raf (Homo sapiens, UniProt P15056). The experiment in a line: Inhibition of human 6x-His tagged wild type BRAF expressed in Sf9 cells by ELISA based kinase assay. The method in brief: as §1
T1 sequence (P15056 whole entry, the tested form may be a part): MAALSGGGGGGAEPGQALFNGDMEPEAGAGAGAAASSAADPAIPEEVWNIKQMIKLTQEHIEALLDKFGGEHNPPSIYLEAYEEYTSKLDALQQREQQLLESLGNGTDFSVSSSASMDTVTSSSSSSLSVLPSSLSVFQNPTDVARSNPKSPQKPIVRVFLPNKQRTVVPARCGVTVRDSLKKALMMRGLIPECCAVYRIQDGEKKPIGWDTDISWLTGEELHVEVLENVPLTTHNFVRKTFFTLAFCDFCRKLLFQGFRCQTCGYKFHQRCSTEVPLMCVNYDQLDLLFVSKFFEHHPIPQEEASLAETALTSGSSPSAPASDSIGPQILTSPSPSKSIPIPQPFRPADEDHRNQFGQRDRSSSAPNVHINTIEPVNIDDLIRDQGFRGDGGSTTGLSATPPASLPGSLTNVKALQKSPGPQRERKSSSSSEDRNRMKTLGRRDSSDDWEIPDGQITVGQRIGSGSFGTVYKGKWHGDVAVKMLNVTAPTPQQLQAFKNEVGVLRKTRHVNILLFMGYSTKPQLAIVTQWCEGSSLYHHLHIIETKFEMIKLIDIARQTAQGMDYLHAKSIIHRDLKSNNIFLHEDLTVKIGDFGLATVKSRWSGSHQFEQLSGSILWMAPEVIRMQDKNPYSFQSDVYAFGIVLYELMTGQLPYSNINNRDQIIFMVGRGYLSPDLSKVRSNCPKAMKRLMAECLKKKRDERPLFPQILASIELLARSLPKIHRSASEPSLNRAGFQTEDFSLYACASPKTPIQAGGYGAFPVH
Assay [4] has as its target RAF proto-oncogene serine/threonine-protein kinase (Homo sapiens) (UniProt P04049). The experiment in a line: Inhibition of CRAF assessed as residual activity at 1 uM by ELISA based kinase assay. Summed up: (§2)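 Single-point ELISA kinase assay at 1 μM inhibitor, reading phospho-MEK on immobilized GST-MEK-His. CRAF at 20–30 nM enzyme with 100 μM ATP; BRAF WT or V600E kinase domain (Sf9-expressed, 6xHis) under the same assay conditions. Remaining activity reported as mean of n = 3.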

Assay [5] deals with Phosphatidylinositol 4,5-bisphosphate 3-kinase catalytic subunit gamma isoform (Homo sapiens) (UniProt P48736). The experiment in a line: Inhibition of PI3Kgamma assessed as residual activity at 1 uM.
Chain of Phosphatidylinositol 4,5-bisphosphate 3-kinase catalytic subunit gamma isoform (Homo sapiens) (P48736 whole entry, looked up, canonical isoform): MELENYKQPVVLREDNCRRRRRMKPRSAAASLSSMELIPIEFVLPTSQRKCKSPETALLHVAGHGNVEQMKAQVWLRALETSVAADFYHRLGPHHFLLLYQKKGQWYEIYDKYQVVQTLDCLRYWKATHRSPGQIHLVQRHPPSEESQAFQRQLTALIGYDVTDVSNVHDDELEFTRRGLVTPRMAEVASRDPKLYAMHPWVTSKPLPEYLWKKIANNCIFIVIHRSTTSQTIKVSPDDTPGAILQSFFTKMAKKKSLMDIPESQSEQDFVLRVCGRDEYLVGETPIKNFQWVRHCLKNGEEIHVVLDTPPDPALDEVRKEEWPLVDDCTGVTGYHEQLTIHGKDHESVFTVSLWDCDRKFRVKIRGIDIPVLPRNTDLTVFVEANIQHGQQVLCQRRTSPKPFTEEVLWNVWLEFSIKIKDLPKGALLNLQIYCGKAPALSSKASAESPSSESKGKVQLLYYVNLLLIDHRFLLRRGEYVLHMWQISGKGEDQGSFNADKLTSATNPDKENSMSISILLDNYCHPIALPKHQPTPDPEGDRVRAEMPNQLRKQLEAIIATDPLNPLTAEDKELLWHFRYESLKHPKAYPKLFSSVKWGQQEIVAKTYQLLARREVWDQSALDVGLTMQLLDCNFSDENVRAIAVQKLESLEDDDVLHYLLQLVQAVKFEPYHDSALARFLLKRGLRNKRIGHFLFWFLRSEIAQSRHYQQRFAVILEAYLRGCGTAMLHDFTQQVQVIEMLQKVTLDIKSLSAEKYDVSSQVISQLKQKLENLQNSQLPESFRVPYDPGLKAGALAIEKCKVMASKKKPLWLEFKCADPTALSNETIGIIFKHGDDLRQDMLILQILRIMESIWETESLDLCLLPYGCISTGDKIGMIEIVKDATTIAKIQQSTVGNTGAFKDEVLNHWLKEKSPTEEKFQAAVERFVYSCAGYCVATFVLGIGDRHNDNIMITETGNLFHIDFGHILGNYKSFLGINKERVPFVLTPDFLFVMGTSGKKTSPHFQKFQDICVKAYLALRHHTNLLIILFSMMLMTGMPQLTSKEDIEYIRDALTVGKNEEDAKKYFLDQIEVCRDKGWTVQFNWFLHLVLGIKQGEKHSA
Assay [6] addresses Phosphatidylinositol 4,5-bisphosphate 3-kinase catalytic subunit alpha isoform (Homo sapiens) (UniProt P42336). The experiment in a line: Inhibition of PI3Kalpha assessed as residual activity at 1 uM.
Assay [7] in a line: Inhibition of GSK3 assessed as residual activity at 1 uM.
The target of assay [8] is Serine/threonine-protein kinase pim-1 (Homo sapiens) (UniProt P11309). Nature of the assay: Inhibition of PIM1 assessed as residual activity at 1 uM.
Chain of Serine/threonine-protein kinase pim-1 (Homo sapiens) (P11309 whole entry, looked up): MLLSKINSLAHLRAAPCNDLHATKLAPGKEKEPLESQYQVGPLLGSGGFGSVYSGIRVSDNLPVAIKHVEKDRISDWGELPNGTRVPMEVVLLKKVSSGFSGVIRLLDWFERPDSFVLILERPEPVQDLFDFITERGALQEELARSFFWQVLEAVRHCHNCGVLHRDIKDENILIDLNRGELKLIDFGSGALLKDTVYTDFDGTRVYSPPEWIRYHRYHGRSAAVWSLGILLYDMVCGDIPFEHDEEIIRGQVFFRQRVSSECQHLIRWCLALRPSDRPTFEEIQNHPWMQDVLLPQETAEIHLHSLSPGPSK
Assay [9] addresses Serine/threonine-protein kinase PAK 1 (Homo sapiens) (UniProt Q13153). Nature of the assay: Inhibition of PAK1 assessed as residual activity at 1 uM.
Assay [10] is described as follows: Inhibition of p70S6K assessed as residual activity at 1 uM by scintillation counter in presence of gamma-P32 ATP. The method in brief: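 p70S6K (20 nM) was preincubated with inhibitor at RT in 20 mM MOPS, 30 mM MgCl2, 0.8 μg/μL BSA, 5% DMSO, pH 7.0, with S6 kinase/Rsk2 peptide (3.6 μM). After 15 min, ATP was added to 100 μM with γ-32P ATP and run 30 min. Product was captured on P81 paper, washed with phosphoric acid, and counted by scintillation. Remaining activity was measured at 1 μM, mean of n = 3.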

In assay [11] the target is T1, Serine/threonine-protein kinase B-raf. Nature of the assay: Inhibition of human 6x-His tagged wild type BRAF expressed in Sf9 cells assessed as residual activity at 1 uM by ELISA based kinase assay. Summed up:
as §2

For assay [12], the system named is Serine/threonine-protein kinase B-raf (Homo sapiens), P15056 [V600E]. The experiment in a line: Inhibition of human 6x-His tagged BRAF V600E mutant expressed in Sf9 cells assessed as residual activity at 1 uM by ELISA based kinase assay. The method in brief: as §2
Chain of Serine/threonine-protein kinase B-raf (Homo sapiens), P15056 [V600E] (P15056 whole entry V600E): as the sequence (P15056 whole entry, the tested form may be a part) above, with V600E counted along it
For assay [13], the species on record is Homo sapiens. Nature of the assay: Antiproliferative activity against human 451LU cells harboring BRAF V600E mutant by MTS assay. Type of assay: functional, cell-based. Summed up:
(§3)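 451Lu melanoma cells were grown in DMEM with 5% FBS, and primary melanocytes (FOM) and fibroblasts (FF) were taken from neonatal foreskin epidermis. Cells were seeded at 5000/well, left to adhere overnight, then exposed to rising compound doses or DMSO for 72 h. Read-out was MTS absorbance at 490 nm, normalized to DMSO wells. At least 4 wells per condition; experiment done in triplicate.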

For another assay, the system named is FOM. The experiment in a line: Antiproliferative activity against human FOM cells by MTS assay. Type of assay: functional, cell-based. The method in brief:
as §3

The subject of another assay is FF2508. The experiment in a line: Antiproliferative activity against human FF2508 cells by MTS assay. Type of assay: functional, cell-based. The method in brief:
as §3

In assay [14] the test system is Serine/threonine-protein kinase B-raf (Homo sapiens), P15056 [V600E]. The experiment in a line: Inhibition of B-Raf V600E mutant-mediated MEK phosphorylation in human 451LU cells by Western blotting.

Chain of Phosphatidylinositol 4,5-bisphosphate 3-kinase catalytic subunit alpha isoform (Homo sapiens) (P42336 whole entry, canonical isoform): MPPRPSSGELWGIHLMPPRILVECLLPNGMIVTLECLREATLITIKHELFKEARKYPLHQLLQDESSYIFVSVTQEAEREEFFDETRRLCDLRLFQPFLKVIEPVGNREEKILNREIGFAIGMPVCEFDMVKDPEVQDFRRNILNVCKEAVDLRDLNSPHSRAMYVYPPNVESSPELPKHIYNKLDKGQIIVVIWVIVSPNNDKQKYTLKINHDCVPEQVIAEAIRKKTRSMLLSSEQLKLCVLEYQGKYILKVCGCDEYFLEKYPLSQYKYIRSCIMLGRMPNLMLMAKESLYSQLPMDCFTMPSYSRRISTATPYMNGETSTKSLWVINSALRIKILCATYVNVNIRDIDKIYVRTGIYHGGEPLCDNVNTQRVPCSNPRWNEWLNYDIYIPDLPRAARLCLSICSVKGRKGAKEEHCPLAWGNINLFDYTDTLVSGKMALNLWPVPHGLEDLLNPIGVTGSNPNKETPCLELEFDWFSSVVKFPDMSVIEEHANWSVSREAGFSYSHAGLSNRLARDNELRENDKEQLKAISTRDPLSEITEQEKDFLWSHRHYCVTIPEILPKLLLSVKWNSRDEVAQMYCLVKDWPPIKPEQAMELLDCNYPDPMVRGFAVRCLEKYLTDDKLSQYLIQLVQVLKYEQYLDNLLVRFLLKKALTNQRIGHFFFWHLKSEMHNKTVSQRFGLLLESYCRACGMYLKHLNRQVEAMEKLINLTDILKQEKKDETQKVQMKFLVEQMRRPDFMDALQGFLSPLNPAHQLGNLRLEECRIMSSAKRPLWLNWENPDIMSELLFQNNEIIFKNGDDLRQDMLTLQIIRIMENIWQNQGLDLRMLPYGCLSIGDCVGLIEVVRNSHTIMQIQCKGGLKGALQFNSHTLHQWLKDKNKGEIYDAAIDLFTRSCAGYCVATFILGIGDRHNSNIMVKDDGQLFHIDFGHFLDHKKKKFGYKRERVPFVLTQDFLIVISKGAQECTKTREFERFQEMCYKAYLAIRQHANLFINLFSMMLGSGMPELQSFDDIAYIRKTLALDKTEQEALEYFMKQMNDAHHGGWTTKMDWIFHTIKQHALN
Chain of Serine/threonine-protein kinase PAK 1 (Homo sapiens) (Q13153 whole entry): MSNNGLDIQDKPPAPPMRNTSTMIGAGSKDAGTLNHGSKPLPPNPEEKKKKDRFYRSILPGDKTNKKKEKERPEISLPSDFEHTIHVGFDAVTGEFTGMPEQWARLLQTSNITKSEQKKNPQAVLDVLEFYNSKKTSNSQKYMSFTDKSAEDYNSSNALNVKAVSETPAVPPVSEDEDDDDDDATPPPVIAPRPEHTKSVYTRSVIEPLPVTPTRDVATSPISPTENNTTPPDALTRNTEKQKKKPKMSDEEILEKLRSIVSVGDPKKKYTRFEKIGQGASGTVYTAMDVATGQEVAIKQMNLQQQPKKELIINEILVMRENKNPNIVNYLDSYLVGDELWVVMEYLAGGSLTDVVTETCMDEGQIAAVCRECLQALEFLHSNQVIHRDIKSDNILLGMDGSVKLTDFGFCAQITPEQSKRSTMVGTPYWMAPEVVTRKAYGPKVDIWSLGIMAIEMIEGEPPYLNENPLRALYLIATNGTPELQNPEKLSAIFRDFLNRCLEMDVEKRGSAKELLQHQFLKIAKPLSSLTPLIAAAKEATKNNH

With `O=S(=O)(Nc1cc(Sc2ncc[nH]2)c(O)c2ccccc12)c1cccs1`, the Ratio IC50 in the assay filed under Homo sapiens [1] was 2. Also, the values for the IC50 in assay [2] and in assay [3] were 120 nM and 170 nM, respectively.

Regarding `COc1cc(C(Nc2ccccn2)c2cc(Cl)c3cccnc3c2O)cc(Br)c1O` (stereo not drawn), in the assay listed under Homo sapiens [1], the Ratio IC50 amounted to 2. For the same compound, the IC50 in [2] came out at 700 nM; in assay [3], 3000 nM.

`O=C(/C=C/S(=O)(=O)c1ccc(Cl)cc1)c1ccc(F)cc1`: in the assay listed under Homo sapiens [1], the Ratio IC50 was 2. The IC50 was determined as 300 nM in assay [2] and 900 nM in assay [3].

Take `O=S(=O)(Nc1cc(Sc2ncn[nH]2)c(O)c2ccccc12)c1c(F)c(F)c(F)c(F)c1F`: the results for the concentration for half-maximal inhibition (IC50) in assay [2] and in assay [3] were 520 nM and 590 nM, respectively.

On to `Oc1c(C(Nc2cccnc2)c2ccsc2)ccc2cccnc12` (stereo not drawn), for which the Ratio IC50 in the assay filed under Homo sapiens [1] is 2. In addition, the IC50 in [2] came to 800 nM; in [3], 2000 nM.

As to `O=S(=O)(Nc1cc(Sc2ccccc2)c(O)c2ccccc12)c1cccs1`, the concentration for half-maximal inhibition (IC50) in assay [2] was determined as 280 nM; in [3], 570 nM.

For `CCCCCCCCS(=O)(=O)Nc1cc(Sc2nnc[nH]2)c(O)c2ccccc12`, the IC50 in [2] was determined as 720 nM; in assay [3] it was 1660 nM.

On to `O=S(=O)(Nc1cc(Sc2ncn[nH]2)c(O)c2ccccc12)c1ccc(-c2ccccc2)cc1`, for which the Activity in [4] stood at 60%; in [5] it was 75%; in assay [6], 75%; in [7], 75%; in assay [8] it was 75%; in assay [9], 75%. The Activity in [10] was 75%; in assay [11] it was below 10%; in assay [12], below 10%. In addition, the Ratio IC50 in the assay listed under Homo sapiens [1] worked out at 2. In the assay listed under Homo sapiens [13], the result was Active. Besides, the outcome with FOM and with FF2508 was inactive. The inhibition result in [14] is “Active”.

`Oc1c(C(Nc2ccccn2)c2ccco2)cc(Cl)c2cccnc12` (stereo not drawn): the IC50 in [3] amounted to 800 nM.

Take `O=S(=O)(Nc1cc(Sc2nc[nH]n2)c(O)c2ccccc12)c1ccc(C(F)(F)F)cc1`: the IC50 is 210 nM in assay [2] and 190 nM in assay [3].

With `O=C1CCC(=O)N1c1ccc(F)c(S(=O)(=O)Nc2cc(Sc3ncn[nH]3)c(O)c3ccccc23)c1F`, the IC50 stood at 670 nM in assay [2] and 680 nM in [3].

For the compound `Cn1nnnc1Sc1cc(NS(=O)(=O)c2cccs2)c2ccccc2c1O`, the IC50 was 250 nM in [2] and 320 nM in assay [3].

Consider `O=S(=O)(Nc1cc(Sc2ncn[nH]2)c(O)c2ccccc12)c1c(F)ccc(N(Cc2ccccc2)Cc2ccccc2)c1F`, for which the results for the IC50 in assay [2] and in [3] were 3600 nM and 5800 nM, respectively.

Consider `O=C1C(Sc2ncn[nH]2)=C/C(=N\S(=O)(=O)c2cccs2)c2ccccc21`, for which the IC50 in [2] came out at 190 nM; in assay [3], 230 nM.

As for `Cc1cc(C)c2c(=O)n(C(=O)c3cccs3)sc2n1`, the figures for the IC50 in assay [2] and in assay [3] were 600 nM and 400 nM, respectively.

Regarding `CC(=O)N1CCc2cc(S(=O)(=O)Nc3cc(Sc4nc[nH]n4)c(O)c4ccccc34)ccc21`, the IC50 in assay [2] was found to be 140 nM; in assay [3] it was 270 nM.

Regarding `O=S(=O)(Nc1cc(Sc2ccccn2)c(O)c2ccccc12)c1cccs1`, the IC50 in assay [2] is 190 nM; in [3], 350 nM.

As to `O=S(=O)(Nc1cc(Cl)c(O)c2ccccc12)c1cccs1`, the IC50 in [2] worked out at 380 nM; in assay [3] it was 450 nM.

Take `CC(=O)Nc1ccc(S(=O)(=O)Nc2cc(Sc3nc[nH]n3)c(O)c3ccccc23)cc1`: the IC50 in assay [2] was found to be 140 nM.

For `O=S(=O)(Nc1cc(Sc2nc[nH]n2)c(O)c2ccccc12)c1ccc2ccccc2c1`, the results for the 50% inhibitory concentration (IC50) in assay [2] and in assay [3] were 150 nM and 400 nM, respectively.

As for `O=S(=O)(Nc1ccc(O)c2ccccc12)c1cccs1`, the results for the IC50 in assay [2] and in assay [3] were 6100 nM and 9000 nM, respectively.

Consider `COc1ccc(C(c2ccc3cccnc3c2O)N2CCOCC2)cc1` (stereo not drawn), for which the Ratio IC50 in the assay listed under Homo sapiens [1] amounted to 2. Besides, the IC50 came to 900 nM in assay [2] and 4000 nM in [3].

Consider `O=S(=O)(Nc1cc(Sc2nnc[nH]2)c(O)c2ccccc12)c1ccc(-c2ccccc2)cc1`, for which the 50% inhibitory concentration (IC50) in assay [2] stood at 80 nM; in assay [3] it was 220 nM.

Regarding `CCCCCCCCCCS(=O)(=O)Nc1cc(Sc2nnc[nH]2)c(O)c2ccccc12`, the half-maximal inhibitory concentration (IC50) is 1600 nM in [2] and 2100 nM in assay [3].

For the compound `O=S(=O)(Nc1cc(Sc2cnn[nH]2)c(O)c2ccccc12)c1cccs1`, the IC50 in assay [2] amounted to 720 nM; in assay [3], 1470 nM.

`O=S(=O)(Nc1cc(Br)c(O)c2ccccc12)c1cccs1`: the 50% inhibitory concentration (IC50) was determined as 320 nM in [2] and 340 nM in assay [3].

Consider `CC(=O)Nc1ccc(S(=O)(=O)Nc2cc(Sc3ncn[nH]3)c(O)c3ccccc23)cc1`, for which the Ratio IC50 in the assay listed under Homo sapiens [1] turned out to be 2.
